The source of these data is ChEMBL document CHEMBL4130516, “Immunomodulatory Polyketides from a Phoma-like Fungus Isolated from a Soft Coral” (J Nat Prod, 2017).

Activity calls are given as the source filed them. No cut-off for these calls is given here.

The subject of one data set is A549. Kind of data set: Cytotoxicity in human A549 cells assessed as reduction in cell viability at 30 uM incubated for CellTiter-Blue cell viability assay. Format: functional, cell-based. A digest of the protocol:
(§1)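 Cells were treated with compounds at 30 μM for 48 h at 37 °C in 5% CO2. Media were DMEM + 10% FBS for A549, HCT116 and MCF-7, and MEM for DAOY. Adriamycin was the positive control. Relative viability was read by CellTiter-Blue at 530/590 nm.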

For another data set, the system named is HCT-116. In words: Cytotoxicity in human HCT116 cells assessed as reduction in cell viability at 30 uM incubated for CellTiter-Blue cell viability assay. Format: functional, cell-based. A digest of the protocol: as §1
A general note: The colour change of resazurin is a common sign of viable cells or microbes.

For another data set, the system named is MCF7. Kind of data set: Cytotoxicity in human MCF7 cells assessed as reduction in cell viability at 30 uM incubated for CellTiter-Blue cell viability assay. The data set is classed as functional, cell-based. In short, it runs like this:
as §1

The subject of a further data set is Daoy. In words: Cytotoxicity in human DaOY cells assessed as reduction in cell viability at 30 uM incubated for CellTiter-Blue cell viability assay. The data set is classed as functional, cell-based. A digest of the protocol:
as §1

The subject of data set [1] is Splenocyte. Kind of data set: Induction of apoptosis in Con A-stimulated C57BL/6 mouse splenocytes at 3 uM by flow cytometry. Format: cell-based. In short, it runs like this:
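C57BL/6 mouse splenocytes (2 × 10^6 cells/mL) were incubated with compounds at 3 μM for 24 h, with Con A (5 μg/mL) as positive control. Cells were washed with PBS and immediately analysed for apoptosis by flow cytometry.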
(Flow cytometry measures light scatter and fluorescence of single cells or particles in a stream.)

Data set [2] relates to Splenocyte. In words: Immunomodulatory activity in Con A-stimulated C57BL/6 mouse splenocytes assessed as increase in CD3+T cell proliferation at 3 uM by PE-CD3 staining based flow cytometry. The data set is classed as functional. In short, it runs like this:
(§2)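 C57BL/6 mouse splenocytes, Con A-stimulated (Con A 5 μg/mL as control), were incubated with compounds at 3 μM for 24 h. Cells were stained with PE-CD3, FITC-CD4 and PerCP/Cy5.5-CD8. Flow cytometry gave the percentage of CD3+, CD4+ and CD8+ T cells and the CD4+/CD8+ ratio. Values are means ± SD, n = 3.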

Data set [3] concerns Splenocyte. In words: Immunomodulatory activity in C57BL/6 mouse splenocytes assessed as increase in CD3+T cell proliferation at 3 uM by PE-CD3 staining based flow cytometry. Format: functional.
Data set [4] deals with Splenocyte. Kind of data set: Immunomodulatory activity in Con A-stimulated C57BL/6 mouse splenocytes assessed as increase in ratio of CD4+/[…] cells at 3 uM by PE-CD3 staining based flow cytometry. The data set is classed as functional, cell-based. In short, it runs like this: as §2

As to `CC(=O)OCCC(=O)[C@]1(C)[C@H]2CC[C@@](C)(O)C[C@@H]2C=C[C@@]1(C)O`, the outcome with A549, in the data set on HCT-116, in the data set with MCF7 and in the data set on Daoy was inactive. Also, the Activity result in the data set with Splenocyte [1] was “Non-Toxic”.
With `CC(=O)OCCC(=O)[C@]1(C)[C@H]2CC[C@H](C)C[C@@H]2[C@H](Cl)[C@@H](O)[C@@]1(C)O`, the outcome in the data set on A549, in the data set on HCT-116, in the data set with MCF7 and with Daoy was inactive. Further, the Activity result in the data set on Splenocyte [1] was “Non-Toxic”.
Regarding `C[C@H]1CC[C@H]2C(=C[C@@H](O)[C@@](C)(O)[C@]2(C)C(=O)CCO)C1`, the result in the data set on A549, in the data set on HCT-116, in the data set with MCF7, with Daoy, with Splenocyte [2] and in the data set on Splenocyte [3] was inactive. In addition, the Activity result in the data set on Splenocyte [1] is “Non-Toxic”.
Take `C[C@H]1CC[C@H]2[C@@H](C=C[C@@](C)(O)[C@]2(C)C(=O)O)C1`: the outcome in the data set on A549, in the data set on HCT-116, in the data set with MCF7 and with Daoy was inactive. Also, the Activity result with Splenocyte [1] is given as “Non-Toxic”. For the same molecule, the outcome in the data set on Splenocyte [2] and in the data set with Splenocyte [3] was Active.
As for `CC(=O)[C@]1(C)[C@H]2CC[C@@](C)(O)C[C@@H]2C=C[C@@]1(C)O`, the result with A549, in the data set with HCT-116, with MCF7, in the data set on Daoy, in the data set with Splenocyte [2] and in the data set on Splenocyte [3] was inactive. In addition, in the data set with Splenocyte [1], the Activity result is recorded as “Non-Toxic”.
As to `C[C@@]1(O)CC[C@H]2[C@H](C1)[C@@H]1O[C@@H]1[C@@]1(C)OC(=O)CC[C@]21C`, the result in the data set on A549, in the data set with HCT-116, in the data set with MCF7 and in the data set with Daoy was inactive. For the same molecule, the Activity result in the data set with Splenocyte [1] is listed as “Non-Toxic”.
`C[C@H]1CC[C@H]2[C@H](C1)[C@@H](O)[C@@H]1O/C(=C\C=O)[C@@]2(C)[C@]1(C)O`: the result in the data set with A549, in the data set on HCT-116, with MCF7 and with Daoy was inactive. Moreover, the Activity result in the data set with Splenocyte [1] is listed as “Non-Toxic”.
Turning to `C[C@@]1(O)CC[C@H]2[C@@H](C=C[C@@]3(C)OC(=O)CC[C@]23C)C1`, the outcome in the data set with A549, with HCT-116, in the data set on MCF7, in the data set on Daoy, in the data set on Splenocyte [2] and with Splenocyte [3] was inactive. Also, the Activity entry in the data set on Splenocyte [1] is “Non-Toxic”.
Take `CC(=O)OCCC(=O)[C@]1(C)[C@H]2CC[C@H](C)C[C@@H]2C=C[C@@]1(C)O`: the result in the data set with A549, in the data set on HCT-116, with MCF7, in the data set on Daoy, in the data set on Splenocyte [2] and in the data set with Splenocyte [3] was inactive. For the same molecule, the Activity entry in the data set on Splenocyte [1] is “Non-Toxic”. The outcome with Splenocyte [4] was Active.
In the case of `C[C@H]1CC[C@H]2[C@H](C1)[C@H](Cl)[C@@H](O)[C@@](C)(O)[C@]2(C)C(=O)CCO`, the result with A549, in the data set with HCT-116, in the data set with MCF7, in the data set on Daoy, in the data set with Splenocyte [2] and in the data set with Splenocyte [3] was inactive. Also, the Activity result with Splenocyte [1] is given as “Non-Toxic”. In the data set on Splenocyte [4], the result was Active.
Turning to `CC(=O)[C@]1(C)[C@H]2CC[C@H](C)C[C@@H]2[C@H](Cl)[C@@H](O)[C@@]1(C)O`, the outcome in the data set with A549, in the data set with HCT-116, in the data set with MCF7 and with Daoy was inactive. The Activity entry with Splenocyte [1] is “Non-Toxic”.
In the case of `CC(=O)[C@@]1(C)C(C)=C[C@H](O)[C@H]2C[C@](C)(O)CC[C@@H]21`, the result with A549, in the data set with HCT-116, with MCF7 and with Daoy was inactive. Also, in the data set with Splenocyte [1], the Activity entry is “Non-Toxic”. In addition, the result with Splenocyte [4] was Active.
On to `C[C@H]1CC[C@H]2[C@@H](C=C[C@@](C)(O)[C@]2(C)C(=O)CCO)C1`, for which the result in the data set with A549, in the data set on HCT-116, in the data set with MCF7 and in the data set with Daoy was inactive. In addition, in the data set with Splenocyte [1], the Activity result is “Non-Toxic”. Moreover, the result with Splenocyte [2] and in the data set with Splenocyte [3] was Active.
Consider `C[C@@]1(O)CC[C@H]2[C@@H](C=C[C@@]3(C)OC(=O)C[C@H](O)[C@]23C)C1`, for which the result in the data set on A549, in the data set with HCT-116, in the data set with MCF7, in the data set with Daoy, in the data set on Splenocyte [2] and with Splenocyte [3] was inactive. Further, the Activity entry with Splenocyte [1] is “Non-Toxic”. Also, the result in the data set with Splenocyte [4] was Active.
With `C[C@@]1(O)CC[C@H]2[C@](O)(C1)[C@@H]1O[C@@H]1[C@@]1(C)OC(=O)CC[C@]21C`, the result in the data set on A549, with HCT-116, with MCF7 and in the data set on Daoy was inactive. Besides, the Activity entry in the data set on Splenocyte [1] is reported as “Non-Toxic”. The outcome with Splenocyte [2] and with Splenocyte [3] was Active.
In the case of `C[C@@]1(O)CC[C@H]2[C@@H](C=C[C@]3(C)OCC[C@H](O)[C@]23C)C1`, the result with A549, in the data set with HCT-116, with MCF7, with Daoy, in the data set on Splenocyte [2] and in the data set with Splenocyte [3] was inactive. In addition, the Activity entry in the data set with Splenocyte [1] is given as “Non-Toxic”.
